Experimental findings from ChEMBL document CHEMBL2396626, “Exploiting drug-resistant enzymes as tools to identify thienopyrimidinone inhibitors of human immunodeficiency virus reverse transcriptase-associated ribonuclease H” (J Med Chem, 2013) are described below.

Data set [1] can be described thus: Inhibition of RNase H activity of HIV-1 reverse transcriptase p66/p51 R284A mutant using 18 nucleotide 3'-fluorescein-labeled RNA/18 nucleotide 5'-dabsyl-labeled DNA hybrid as substrate after 10 mins by fluorescence spectrometric analysis. Also on record: species or system Human immunodeficiency virus 1.
The nature of data set [2]: Inhibition of RNase H activity of HIV-1 reverse transcriptase p66/p51 C280A mutant using 18 nucleotide 3'-fluorescein-labeled RNA/18 nucleotide 5'-dabsyl-labeled DNA hybrid as substrate after 10 mins by fluorescence spectrometric analysis. Set-up: species or system Human immunodeficiency virus 1.
A further data set has as its system CEM-SS. As to the kind of experiment: Cytotoxicity against human CEM-SS cells by XTT assay. It is filed as cell-based. In a few lines: (§1)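 Cytopathic-protection format: HIV-1 RF isolate in human T-cell line CEM-SS, with cell viability read by XTT-based assay.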
Data set [3] relates to Human immunodeficiency virus 1. Briefly: Inhibition of HIV-1 DNA-dependent DNA polymerase using DNA duplex as substrate at 50 uM after 15 mins by PAGE relative to control.
A short description of data set [4]: Inhibition of RNase H activity of HIV-1 reverse transcriptase p66/p51 V276A mutant using 18 nucleotide 3'-fluorescein-labeled RNA/18 nucleotide 5'-dabsyl-labeled DNA hybrid as substrate after 10 mins by fluorescence spectrometric analysis. Also on record: species or system Human immunodeficiency virus 1.
Data set [5] addresses Human immunodeficiency virus type 1 reverse transcriptase (Human immunodeficiency virus 1) (UniProt Q72547). Briefly: Binding affinity to HIV-1 reverse transcriptase p66/p51 assessed as decrease in melting temperature at 10 uM by differential scanning fluorimetric analysis in presence of Mg2+.
Data set [6] can be described thus: Selectivity ratio of CC50 for human CEM-SS cells to EC50 for Human immunodeficiency virus 1 RF isolate. It is filed as ADME, cell-based.
The subject of data set [7] is Human immunodeficiency virus 1. Briefly: Antiviral activity against Human immunodeficiency virus 1 RF isolate infected in human CEM-SS cells by XTT assay. It is filed as functional, organism-based. In a few lines: as §1
Data set [8] relates to Human immunodeficiency virus type 1 reverse transcriptase (Human immunodeficiency virus 1), Q72547 [Y181C]. As to the kind of experiment: Inhibition of HIV-1 reverse transcriptase Y181C mutant at 50 uM.
Data set [9] has as its system Human immunodeficiency virus type 1 reverse transcriptase (Human immunodeficiency virus 1), Q72547 [K103N]. Briefly: Inhibition of HIV-1 reverse transcriptase K103N mutant at 50 uM.
The nature of data set [10]: Inhibition of RNase H activity of HIV-1 reverse transcriptase p66/p51 T286A mutant using 18 nucleotide 3'-fluorescein-labeled RNA/18 nucleotide 5'-dabsyl-labeled DNA hybrid as substrate after 10 mins by fluorescence spectrometric analysis. Set-up: species or system Human immunodeficiency virus 1.
The target in data set [11] is Human immunodeficiency virus type 1 integrase (Human immunodeficiency virus 1) (UniProt Q7ZJM1). As to the kind of experiment: Inhibition of HIV-1 integrase using DNA duplex as substrate at 50 uM preincubated for 10 mins prior to substrate addition measured after 1 hr.
Data set [12] addresses Human immunodeficiency virus type 1 reverse transcriptase (Human immunodeficiency virus 1, UniProt Q72547). As to the kind of experiment: Inhibition of RNase H activity of wild type HIV-1 reverse transcriptase using 18 nucleotide 3'-fluorescein-labeled RNA/18 nucleotide 5'-dabsyl-labeled DNA hybrid as substrate after 10 mins by fluorescence spectrometric analysis.

Activity calls are given as the source filed them. The rule behind the calls is not given here.

Chain of Human immunodeficiency virus type 1 integrase (Human immunodeficiency virus 1) (Q7ZJM1 as listed by the source): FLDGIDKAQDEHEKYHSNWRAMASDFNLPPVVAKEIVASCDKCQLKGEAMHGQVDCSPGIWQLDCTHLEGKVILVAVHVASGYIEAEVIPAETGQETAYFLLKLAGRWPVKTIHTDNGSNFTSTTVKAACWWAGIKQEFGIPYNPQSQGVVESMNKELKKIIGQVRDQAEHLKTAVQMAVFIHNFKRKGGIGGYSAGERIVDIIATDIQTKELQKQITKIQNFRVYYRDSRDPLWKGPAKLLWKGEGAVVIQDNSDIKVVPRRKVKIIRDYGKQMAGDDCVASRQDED

As to `CCCCc1c(C)sc2nc(-c3ccc(O)c(O)c3)[nH]c(=O)c12`, the IC50 in data set [1] was 1200 nM; in [2], 490 nM; in data set [4], 910 nM; in data set [10] it was 1100 nM; in [12] it was 420 nM. Besides, the 50% cytotoxic concentration (CC50) in the data set with CEM-SS was determined as 25400 nM. The molecule also gave an inhibition in data set [3] of more than 60%. Moreover, the ΔTm in data set [5] stood at 0.5 °C. Besides, the “Ratio CC50/EC50” value in data set [6] was found to be 3.2. This molecule registered an EC50 in data set [7] of 7900 nM. The inhibition result in data set [8] and in data set [9] was “Active” in each case. For the same molecule, in data set [11], the inhibition result is “inactive”.
Regarding `O=c1[nH]c(-c2ccc(O)c(O)c2)nc2sc3c(c12)CCC3`, the IC50 came to 470 nM in data set [1]; 260 nM in data set [2]; 210 nM in data set [4]; 370 nM in data set [10]; 320 nM in data set [12]. Besides, in data set [3], the inhibition was more than 60%. Further, the ΔTm in [5] is 0.5 °C. Further, the inhibition entry in data set [8] and in [9] was “Active” in each case. Besides, the inhibition entry in [11] is “inactive”.
As for `O=c1[nH]c(-c2ccc(O)c(O)c2)nc2sc3c(c12)CCCCCC3`, the IC50 came out at 280 nM in [1]; 230 nM in data set [2]; 110 nM in data set [4]; 290 nM in data set [10]; 260 nM in data set [12]. Moreover, in data set [3], the inhibition was more than 60%. The ΔTm in data set [5] was determined as 0.5 °C. Further, the inhibition entry in [8] and in data set [9] was “Active” throughout. Besides, the inhibition result in [11] was “inactive”.
In [12], `COc1cc(-c2nc3sc(C)c(C)c3c(=O)[nH]2)ccc1O` yielded an IC50 of more than 50000 nM.
`Cc1sc2nc(-c3ccc(Cl)c([N+](=O)[O-])c3)[nH]c(=O)c2c1C` gave an IC50 in [12] of 12000 nM.
Turning to `Cc1sc2nc(-c3ccc(C(F)(F)F)cc3)[nH]c(=O)c2c1C`, the IC50 was 230 nM in data set [1]; more than 50000 nM in data set [2]; 310 nM in [4]; 7500 nM in data set [10]; 1300 nM in [12].
Take `Cc1sc2nc(-c3cc(O)ccc3O)[nH]c(=O)c2c1C`: in [12], the concentration for half-maximal inhibition (IC50) is 9300 nM.
Still for that read-out and setting: in the case of `Cc1sc2nc(-c3ccc(F)c(F)c3)[nH]c(=O)c2c1C` it was more than 50000 nM.
For `CCCc1c(C)sc2nc(-c3cccc(O)c3O)[nH]c(=O)c12`, the IC50 amounted to 3500 nM in data set [1]; 2900 nM in data set [2]; 4100 nM in [4]; 5700 nM in data set [10]; 1700 nM in [12]. The midpoint of cytotoxicity in the data set on CEM-SS, the CC50, lay at 12400 nM. The ΔTm in [5] was 0.5 °C. Moreover, the “Ratio CC50/EC50” value in data set [6] is given as 4. In addition, a half-maximal effect in data set [7] (EC50) was put at 3100 nM. For the same molecule, in data set [11], the inhibition entry is “inactive”.
Consider `O=c1[nH]c(-c2ccc(O)c(O)c2)nc2sc3c(c12)CCCC3`, for which the IC50 in data set [1] amounted to 920 nM; in data set [2] it was 290 nM; in [4], 410 nM; in data set [10], 460 nM; in data set [12] it was 370 nM. Besides, in data set [3], the inhibition is more than 60%. For the same molecule, the ΔTm in data set [5] worked out at 0.5 °C. Also, the inhibition result in data set [8] and in data set [9] was “Active” each time. Also, the inhibition entry in data set [11] was “inactive”.
On to `O=c1[nH]c(-c2ccc(O)cc2)nc2sc3c(c12)CCCCC3`, for which the IC50 in [1] was found to be 650 nM; in [2], 15800 nM; in [4], 640 nM; in data set [10], 6600 nM; in [12] it was 3200 nM.
In data set [12], `Cc1sc2nc(-c3cc(O)c(O)cc3O)[nH]c(=O)c2c1C` came in with an IC50 of 1600 nM.
Consider `Cc1sc2nc(-c3cc(C(F)(F)F)cc(C(F)(F)F)c3)[nH]c(=O)c2c1C`, for which the IC50 in data set [12] was more than 50000 nM.
Molecule `Cc1sc2nc(-c3cccnc3)[nH]c(=O)c2c1C` registered an IC50 in data set [12] of 8300 nM.
For `Cc1sc2nc(-c3cc(O)c(O)c(O)c3)[nH]c(=O)c2c1C`, it took 690 nM to reach half-maximal inhibition in data set [12] (IC50).
For the molecule `Cc1sc2nc(-c3ccc(O)c(F)c3)[nH]c(=O)c2c1C`, in data set [12], the IC50 is more than 50000 nM.
`O=c1[nH]c(-c2cc(O)cc(O)c2)nc2sc3c(c12)CCCCC3` gave an IC50 in data set [12] of 2600 nM.
On the same count and under the same terms, under `Cc1sc2nc(-c3ccc(C(=O)O)cc3)[nH]c(=O)c2c1C` stands 1600 nM; under `COc1ccc(-c2nc3sc(C)c(C)c3c(=O)[nH]2)cc1OC`, 12600 nM.
Take `O=c1[nH]c(-c2ccccc2)nc2sc3c(c12)CCCCC3`: the half-inhibitory concentration (IC50) in data set [1] worked out at 1300 nM; in data set [2] it was 41400 nM; in data set [4], 960 nM; in data set [10], 27900 nM; in data set [12] it was 4100 nM.
For the molecule `Cc1sc2nc(-c3ccc([N+](=O)[O-])cc3)[nH]c(=O)c2c1C`, in data set [5], the ΔTm came to 0.5 °C.
For `Cc1sc2nc(-c3ccc([N+](=O)[O-])o3)[nH]c(=O)c2c1C`, in data set [12], the IC50 was 16900 nM.
Still for that read-out and setting: under `O=c1[nH]c(-c2cc(O)ccc2O)nc2sc3c(c12)CCCCC3` stands 1700 nM; under `COc1ccc(-c2nc3sc(C)c(C)c3c(=O)[nH]2)cc1`, 9100 nM.
With `O=c1[nH]c(-c2cccc(O)c2O)nc2sc3c(c12)CCCCC3`, the IC50 in [1] was 2900 nM; in data set [2] it was 1600 nM; in [4] it was 2800 nM; in data set [10], 3600 nM; in data set [12] it was 1800 nM. The molecule also had a CC50 with CEM-SS of 9800 nM. Further, the ΔTm in [5] is 0.5 °C. Further, the “Ratio CC50/EC50” value in data set [6] turned out to be 3.6. In data set [7], this molecule had an EC50 of 2700 nM.
Turning to `Cc1sc2nc(-c3ccc(O)cc3)[nH]c(=O)c2c1C`, the IC50 in data set [1] was 200 nM; in data set [2], more than 50000 nM; in data set [4], 140 nM; in [10], 3700 nM; in data set [12] it was 790 nM.
For `Cc1sc2nc(-c3cc4ccccc4[nH]3)[nH]c(=O)c2c1C`, in that order: 120 nM, more than 50000 nM, 160 nM, 960 nM and 480 nM.
Regarding `Cc1sc2nc(-c3cccc(C(F)(F)F)c3)[nH]c(=O)c2c1C`, the IC50 in data set [12] was more than 50000 nM.
`Cc1sc2nc(-c3cccc([N+](=O)[O-])c3)[nH]c(=O)c2c1C`: the half-maximal inhibitory concentration (IC50) in [1] was 340 nM; in data set [2] it was more than 50000 nM; in data set [4], 260 nM; in data set [12], 1500 nM.
With `Cc1sc2nc(-c3ccccn3)[nH]c(=O)c2c1C`, the IC50 in data set [12] was 4200 nM.
The same measure, in the same setting: in the case of `O=c1[nH]c(-c2ccc(O)cc2O)nc2sc3c(c12)CCCCC3` it was 9300 nM.
Turning to `CCCc1c(CC)sc2nc(-c3ccc(O)c(O)c3)[nH]c(=O)c12`, the IC50 worked out at 1400 nM in data set [1]; 500 nM in [2]; 760 nM in data set [4]; 820 nM in data set [10]; 590 nM in data set [12]. The molecule further returned a CC50 with CEM-SS of 33700 nM. The molecule further came in with an inhibition in data set [3] of more than 60%. Also, the ΔTm in data set [5] turned out to be 0.5 °C. Further, the “Ratio CC50/EC50” value in data set [6] was determined as 3.7. Also, the EC50 in [7] is 9200 nM. Besides, the inhibition result in data set [8] and in [9] was “Active” in each case. The inhibition entry in data set [11] was “inactive”.
For the molecule `O=C(O)c1ccc(-c2nc3sc4c(c3c(=O)[nH]2)CCCCC4)cc1`, the IC50 in [1] was 950 nM; in data set [2], more than 50000 nM; in data set [4], 460 nM; in data set [10] it was 32000 nM; in [12] it was 1900 nM.
For the molecule `Cc1sc2nc(-c3ccccc3)[nH]c(=O)c2c1C`, the half-inhibitory concentration (IC50) in [12] was 11300 nM.
In the case of `O=c1[nH]c(-c2ccc(C(F)(F)F)cc2)nc2sc3c(c12)CCCCC3`, the IC50 in [1] is 540 nM; in [2] it was 10600 nM; in data set [4] it was 530 nM; in [10] it was 7200 nM; in data set [12], 3100 nM.
`Cc1sc2nc(-c3cc(O)cc(O)c3)[nH]c(=O)c2c1C`: it took 5200 nM to reach half-maximal inhibition in [12] (IC50).
With `CCCc1c(C)sc2nc(-c3ccc(O)c(O)c3)[nH]c(=O)c12`, the half-maximal inhibitory concentration (IC50) turned out to be 800 nM in data set [1]; 370 nM in [2]; 560 nM in data set [4]; 570 nM in [10]; 490 nM in data set [12]. Further, in the data set with CEM-SS, the CC50 is 11200 nM. Further, in data set [5], the ΔTm stood at 0.5 °C. The “Ratio CC50/EC50” value in data set [6] was found to be 5.9. The EC50 in [7] was found to be 1900 nM.
The molecule `Cc1sc2nc(-c3cccc(O)c3)[nH]c(=O)c2c1C` displayed an IC50 in data set [12] of more than 50000 nM.
